Each structure is given as a SMILES string. Active and inactive are the calls of the source. The calls are words filed in the database; no cut-off is given here.

The results in this text go back to ChEMBL document CHEMBL2429751, “Diterpenoids and sesquiterpenoids from the roots of Illicium majus” (J Nat Prod, 2013).

The subject of data set [1] is Coxsackievirus B3. The data set can be described thus: Antiviral activity against Coxsackievirus B3 infected in African green monkey Vero cells assessed as protection against virus-induced cytopathic effect after 48 hrs by Reed-Muench analysis. Type of data set: functional, organism-based. Summed up:
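Confluent Vero monolayers were infected with 100 TCID50 Cox B3 and allowed 1 h adsorption at 37 °C. Cells were PBS-washed, then kept at 37 °C in maintenance medium with 2% FBS, with or without graded compound concentrations. CPE was scored once virus controls reached 4+, and IC50 was derived by Reed–Muench analysis.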

Data set [2] deals with Coxsackievirus B3. The data set can be described thus: Selectivity index, ratio of TC50 for African green monkey Vero cells to IC50 for Coxsackievirus B3. Format: toxicity, cell-based. As to conditions: read-out: Selectivity Index. Summed up: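 SI is TC50/IC50. TC50 comes from 48 h Vero CPE cytotoxicity and IC50 from Cox B3 (100 TCID50) CPE inhibition in Vero cells, both by Reed–Muench analysis.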

The next data set relates to Vero. Put plainly: Cytotoxicity against African green monkey Vero cells after 48 hrs by Reed-Muench analysis. Type of data set: cell-based. The arrangement: unit not given here. Conditions: chlorocebus sabaeus. Summed up:
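Vero cells were seeded and, after 24 h, exposed to graded compound concentrations for 48 h at 37 °C under 5% CO2. Cell damage was scored microscopically as CPE, and TC50 was calculated by Reed–Muench analysis.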

For `C[C@]1(CO)CCC[C@]2(C)c3ccc([C@](C)(O)CO)cc3CC[C@@H]12`, the outcome in the data set with Coxsackievirus B3 [1] was inactive. Turning to `CC1=C(C(=O)O[C@@]23OC[C@]4(C)[C@@]5(O)CC[C@@H](C)[C@@]5(CC(=O)[C@]24C)[C@H]3O)CCC1=O`, the selectivity ratio in the data set on Coxsackievirus B3 [2] turned out to be 3. The molecule also came in with a TC50 in the data set on Vero of 200. Moreover, the IC50 in the data set on Coxsackievirus B3 [1] is 66.7. Turning to `C[C@@H]1CC[C@@]23O[C@@]4(O)C[C@@]12[C@@H](O)C(=O)OC[C@@]3(CO[C@@H]1O[C@H](CO)[C@@H](O)[C@H](O)[C@H]1O)[C@@]4(C)O`, the outcome in the data set with Coxsackievirus B3 [1] was inactive. For `C[C@@]12COC(=O)[C@]1(C)[C@@H](OC(=O)c1ccccc1)[C@]13CC(=O)O[C@@]1(C)CC[C@]23O`, the outcome with Coxsackievirus B3 [1] was inactive.

As to `CC(C)(O)c1ccc2c(c1)C(=O)C[C@H]1[C@@](C)(CO)CCC[C@]21C`, in the data set on Coxsackievirus B3 [1], the result was inactive. In the case of `C[C@@H]1CC[C@@]23O[C@@]4(O)C[C@@]12[C@@H](O)C(=O)OC[C@@]3(CO)[C@@]4(C)O`, the selectivity ratio with Coxsackievirus B3 [2] stood at 3. The same molecule displayed a TC50 with Vero of 200. Moreover, the IC50 with Coxsackievirus B3 [1] is recorded as 66.7.

For `CC(C)c1ccc2c(c1)CC[C@H]1[C@@](C)(C(=O)O)CCC[C@]21C`, the selectivity ratio in the data set on Coxsackievirus B3 [2] stood at 6.7. In the case of `C[C@@]12COC(=O)[C@]1(C)[C@@H](O)[C@@]13CC(=O)O[C@@]21CC=C3CO[C@@H]1O[C@H](CO)[C@@H](O)[C@H](O)[C@H]1O`, in the data set on Coxsackievirus B3 [2], the selectivity ratio turned out to be 3.9. This molecule showed a TC50 in the data set with Vero of 200. The IC50 with Coxsackievirus B3 [1] is 51.7.

On to `C[C@](O)(CO)c1ccc2c(c1)CC[C@H]1[C@@](C)(C(=O)O)CCC[C@]21C`, for which, in the data set with Coxsackievirus B3 [2], the selectivity ratio came out at 6.2. Also, the TC50 in the data set with Vero is recorded as 138.7. Also, the IC50 in the data set on Coxsackievirus B3 [1] is recorded as 22.2.

Turning to `C[C@@H](CO)c1ccc2c(c1)CC[C@H]1[C@@](C)(C(=O)O)CCC[C@]21C`, in the data set with Coxsackievirus B3 [2], the selectivity ratio was determined as 5.2. In the data set on Vero, this molecule gave a TC50 of 66.7. Also, the IC50 with Coxsackievirus B3 [1] was 12.8. Taken in the same sequence, the figures for `C[C@H](CO)c1ccc2c(c1)CC[C@H]1[C@@](C)(C(=O)O)CCC[C@]21C` were 8, 138.7 and 17.4. On to `C[C@]1(CO)CCC[C@]2(C)c3ccc([C@@](C)(O)CO)cc3CC[C@@H]12`, for which, in the data set on Coxsackievirus B3 [1], the outcome was inactive. Turning to `CC(C)(O)c1ccc2c(c1)C(=O)C[C@H]1[C@@](C)(C(=O)O)CCC[C@]21C`, the selectivity ratio in the data set on Coxsackievirus B3 [2] is 3.9.
